# Laboratory results published in paper PMC3873039 (Anti-Cancer Agents in Medicinal Chemistry, 2013).
# How the values were obtained:
# [1] = test system: MOLT-3; assay: Hoechst 33342 nuclear morphological analysis of apoptosis; assay type: cell-based; conditions: Homo sapiens, MOLT-3, 24 h, read-out: AP50 (50% induction of apoptosis), Hoechst 33342 staining (Hoe)
# How it was run: (§1)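 Seeded at 0.5 x 10⁶ cells/well in 12-well plates and treated 24 h. Cells were pelleted (400 g, 5 min, 4 °C), washed in PBS, fixed in 4% paraformaldehyde, cytospun, air-dried, then stained with 10 μg/ml Hoechst 33342 for 10 min in the dark. Fluorescence microscopy: 200 cells counted, scored by condensed/intense nuclei, shrinkage, blebbing and apoptotic bodies. % apoptotic nuclei calculated. AP50 = concentration giving 50% apoptotic cells.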
# [2] = test system: K562; assay: as above; assay type: cell-based; conditions: Homo sapiens, K562, 24 h, read-out: AP50 (50% induction of apoptosis), Hoechst 33342 staining (Hoe)
# How it was run: as §1
# [3] = test system: CCRF-CEM; assay: NucView caspase 3 activity assay by flow cytometry; assay type: cell-based, human; conditions: 24 h; for EC50: Homo sapiens, read-out: AP50 (50% induction of apoptosis), Caspase 3 activity assay (C3); for The lowest dose of polyphenols at which there was a significant induction of apoptosis compared to the vehicle control: caspase 3 activity, p<0.05
# How it was run: (§2)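 Seeded at 0.5 x 10⁶ cells/well and treated 24 h, with series of 0–50 or 0–250 µM depending on compound. Normalized to vehicle (0% apoptosis). Mean ± STD, three independent experiments in triplicate. One-way ANOVA/Tukey, p<0.05. AP50 = concentration giving 50% apoptotic cells.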
# [4] = test system: K562; assay: Cell cycle analysis, propidium iodide flow cytometry; assay type: cell-based, human; conditions: K562, IC50 dose, 24 h; for Percentage of cells in G0/G1 phase of cell cycle (significant accumulation): vehicle control G0/G1 = 53.7%
# How it was run: (§3)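 Seeded at 0.5 x 10^6 cells per well in 12-well plates and treated 24 h at the IC50 concentration of each test compound from CellTiter-Glo. Cells were pelleted (400 g, 5 min), PBS-washed and fixed in 80% ethanol overnight at -20 °C. Staining used 50 µg/mL PI plus RNase overnight at 4 °C.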
# [5] = test system: non-tumor cord blood (CD34+) cells; assay: CellTiter-Glo luminescent cell viability assay; assay type: cell-based; conditions: 24 h; for IC50: read-out: IC50 (50% inhibition of cellular proliferation), CD34+ non-tumour control cells, 24 h treatment; for The lowest dose of polyphenols at which there was a significant inhibition of cell proliferation compared to the vehicle control: CD34+ non-tumour control cells, doses 0, 2, 10, 50, 250, 500 µM, p<0.05
# How it was run: (§4)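 Cells grown in RPMI 1640 with 10% FBS, 1.5 mM L-glutamine and penicillin/streptomycin at 37 °C, 5% CO2. Seeded at 2.5 x 10³ cells/well and exposed 24 h to ethanol-dissolved test compound (0, 2, 10, 50, 250, 500 µM) with 0.1% ethanol vehicle. ATP luminescence normalized to vehicle (100%). IC50 taken from linear regression. Lowest significant dose set by one-way ANOVA/Tukey, p<0.05. Triplicates, three independent experiments.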
# [6] = test system: MOLT-3; assay: CellTiter-Glo luminescent cell viability assay; assay type: cell-based, human; conditions: MOLT-3, 24 h, doses 0, 2, 10, 50, 250, 500 µM, p<0.05
# How it was run: as §4
# [7] = test system: THP-1; assay: Hoechst 33342 nuclear morphological analysis of apoptosis; assay type: cell-based; conditions: Homo sapiens, THP-1, 24 h, read-out: AP50 (50% induction of apoptosis), Hoechst 33342 staining (Hoe)
# How it was run: as §1
# [8] = test system: THP-1; assay: CellTiter-Glo luminescent cell viability assay; assay type: cell-based, human; conditions: THP-1, 24 h, doses 0, 2, 10, 50, 250, 500 µM, p<0.05
# How it was run: as §4
# [9] = test system: MOLT-3; assay: NucView caspase 3 activity assay by flow cytometry; assay type: cell-based, human; conditions: for EC50: Homo sapiens, MOLT-3, 24 h, read-out: AP50 (50% induction of apoptosis), Caspase 3 activity assay (C3); for The lowest dose of polyphenols at which there was a significant induction of apoptosis compared to the vehicle control: MOLT-3, caspase 3 activity, 24 h, p<0.05
# How it was run: as §2
# [10] = test system: CCRF-CEM; assay: Cell cycle analysis, propidium iodide flow cytometry; assay type: cell-based, human; conditions: IC50 dose, 24 h; for Percentage of cells in G0/G1 phase of cell cycle (significant accumulation): vehicle control G0/G1 = 41.9%
# How it was run: as §3
# [11] = test system: THP-1; assay: NucView caspase 3 activity assay by flow cytometry; assay type: cell-based, human; conditions: for EC50: Homo sapiens, THP-1, 24 h, read-out: AP50 (50% induction of apoptosis), Caspase 3 activity assay (C3); for The lowest dose of polyphenols at which there was a significant induction of apoptosis compared to the vehicle control: THP-1, caspase 3 activity, 24 h, p<0.05
# How it was run: as §2
# [12] = test system: all leukemia cell lines; assay: CellTiter-Glo assay, summary over the leukemia panel; assay type: cell-based, human; conditions: for IC50: Homo sapiens, 24 h, read-out: IC50 values (range over leukemia cell lines)
# How it was run: (§5)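 Cells plated at 2.5 x 10^3 per well in complete RPMI 1640 (10% FBS, 37 °C, 5% CO2). Test compounds dissolved in ethanol and dosed at 2–500 µM for 24 h; vehicle control was 0.1% (v/v) ethanol. Viability was read as ATP luminescence, normalised to vehicle (100%). IC50 was taken from linear regression of each curve. Triplicates, three independent experiments.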
# [13] = test system: KG1a; assay: NucView caspase 3 activity assay by flow cytometry; assay type: cell-based, human; conditions: 24 h; for EC50: Homo sapiens, KG-1a, read-out: AP50 (50% induction of apoptosis), Caspase 3 activity assay (C3); for The lowest dose of polyphenols at which there was a significant induction of apoptosis compared to the vehicle control: KG1a, caspase 3 activity, p<0.05
# How it was run: as §2
# [14] = test system: lymphoid cell lines; assay: CellTiter-Glo assay, summary over lymphoid lines; assay type: cell-based; conditions: Homo sapiens, 24 h, read-out: IC50 (range in lymphoid cell lines)
# How it was run: as §5
# [15] = test system: leukemia cell lines; assay: Cell cycle analysis, summary over the leukemia panel; assay type: cell-based, human; conditions: IC50 dose, 24 h, 8 leukemia cell lines
# How it was run: as §3
# [16] = test system: myeloid cell lines; assay: CellTiter-Glo assay, summary over myeloid lines; assay type: cell-based; conditions: Homo sapiens, 24 h, read-out: IC50 (range in myeloid cell lines)
# How it was run: as §5
# [17] = test system: all leukemia cell lines; assay: Apoptosis; assay type: cell-based, human; conditions: for EC50: Homo sapiens, 24 h, read-out: AP50 values (range over leukemia cell lines)
# [18] = cited from earlier work
EC50 [1],EC50 [2],EC50 [3],EC50 [7],EC50 [9],EC50 [11],IC50 [12],EC50 [13],Compound,The lowest dose of polyphenols at which there was a significant induction of apoptosis compared to the vehicle control [3],IC50 [5],The lowest dose of polyphenols at which there was a significant inhibition of cell proliferation compared to the vehicle control [5],The lowest dose of polyphenols at which there was a significant inhibition of cell proliferation compared to the vehicle control [6],The lowest dose of polyphenols at which there was a significant inhibition of cell proliferation compared to the vehicle control [8],The lowest dose of polyphenols at which there was a significant induction of apoptosis compared to the vehicle control [9],Percentage of cells in G0/G1 phase of cell cycle (significant accumulation) [10],The lowest dose of polyphenols at which there was a significant induction of apoptosis compared to the vehicle control [11],The lowest dose of polyphenols at which there was a significant induction of apoptosis compared to the vehicle control [13],Percentage of cells in G0/G1 phase of cell cycle (significant accumulation) [4],IC50 [14],Phase of cell cycle accumulation over the leukemia cell lines [15],also measured
150 µM,500 µM,50 µM,283 µM,50 µM,> 250 µM,180 to 450 µM,> 250 µM,"O=C1c2cccc(O)c2C(=O)c2c(O)cc(CO)cc21 [Aloe - Emodin, Aloe-emodin]",50 µM,> 500 µM,500 µM,50 µM,250 µM,50 µM,G0/G1 =49%,50 µM,50 µM,–,–,–,Percentage of cells in G2/M phase of cell cycle (significant accumulation) ([4]; vehicle control G2/M = 13.6%): G2/M =20%
38 µM,> 500 µM,250 µM,> 500 µM,140 µM,> 250 µM,–,> 250 µM,O=c1cc(-c2ccccc2)oc2cc(O)cc(O)c12 [Chrysin],50 µM,> 500 µM,500 µM,50 µM,250 µM,50 µM,G0/G1 =49.4%,250 µM,250 µM,G0/G1 =59%,128 to 217 µM,G0/G1 phase in 7 out of the 8 leukemia cell lines,IC50 [16]: 335 to 500 µM
9 µM,> 500 µM,> 10 µM,10 µM,5 µM,7.8 µM,5 to 22 µM,> 10 µM,Cc1cc(O)c2c(c1)C(=O)c1cc(O)cc(O)c1C2=O [Emodin],10 µM,~150 µM,50 µM,2 µM,2 µM,2 µM,G0/G1 =50%,2 µM,2 µM,G0/G1 =66%,–,G0/G1 phase in all leukemia cell lines,"EC50 [17]: 2 to 27 µM; Number of leukemia cell lines in which 50% apoptosis was induced ([17]; Jurkat, MOLT3, HL-60, THP-1 and U937): 5 of the 8"
50 µM,205 µM,50 µM,> 500 µM,50 µM,> 50 µM,8 to 33 µM,> 50 µM,O=c1c(O)c(-c2ccc(O)c(O)c2)oc2cc(O)cc(O)c12 [Quercetin],2 µM,> 500 µM,250 µM,2 µM,2 µM,10 µM,–,10 µM,10 µM,G0/G1=60%,8 to 20 µM,–,plasma concentration ([18]; 50-100 mg dose): 750 to 1500 nM; plasma half-life [18]: 11 to 28 h; EC50 [17]: 19 to 50 µM; Percentage of cells in S phase of cell cycle (significant accumulation) ([10]; vehicle control S = 47.2%): S = 51.4%; IC50 [16]: 33 to 155 µM; Potency relative to apigenin and chrysin ([12]; times more potent than apigenin and chrysin): 5-10 times
265 µM,> 500 µM,200 µM,60 µM,200 µM,50 µM,–,> 250 µM,O=C(O)c1cc(O)c2c(c1)C(=O)c1cccc(O)c1C2=O [Rhein],50 µM,380 µM,250 µM,50 µM,50 µM,50 µM,G0/G1 =54%,50 µM,50 µM,–,–,–,–
